In brackets after ≈: the same amount, converted by molar mass.
Legend:
[1] = test system: Pseudomonas fluorescens; assay: Antimicrobial activity against Pseudomonas fluorescens isolate PF-1 expressing beta-lactamase BIC-1 by Etest; format: functional
Procedure, shortened: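 MIC for isolate PF-1 by Etest, interpreted per CLSI recommendations. Cultures grown in Trypticase soy broth, 37°C, 18 h.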

[2] = test system: Escherichia coli; assay: Antimicrobial activity against Escherichia coli DH10B harbouring recombinant plasmid pSau1 expressing beta-lactamase BIC-1 from Pseudomonas fluorescens PF-1 by Etest; format: functional
[3] = test system: Escherichia coli; assay: Antimicrobial activity against Escherichia coli DH10B by Etest; format: functional
Procedure, shortened: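 MIC by Etest, interpreted per CLSI recommendations. Reference strain E. coli DH10B without recombinant plasmid; cultures grown in Trypticase soy broth at 37°C for 18 h.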

[4] = test system: Pseudomonas fluorescens; assay: Antimicrobial activity against Pseudomonas fluorescens isolate PF-1 expressing beta-lactamase BIC-1 by Etest in presence of 4 ug/ml of clavulanic acid; format: functional
Procedure, shortened: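 MIC for isolate PF-1 by Etest, with clavulanic acid held at a fixed 4 μg/ml and the β-lactam varied. Interpreted per CLSI recommendations.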

[5] = test system: Escherichia coli; assay: Antimicrobial activity against Escherichia coli DH10B harbouring recombinant plasmid pSau1 expressing beta-lactamase BIC-1 from Pseudomonas fluorescens PF-1 by Etest in presence of 4 ug/ml of clavulanic acid; format: functional
[6] = test system: Escherichia coli; assay: Antimicrobial activity against Escherichia coli DH10B by Etest in presence of 4 ug/ml of clavulanic acid; format: functional
Procedure, shortened: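 Etest MIC with clavulanic acid held at a fixed 4 μg/ml alongside the β-lactam, read per CLSI recommendations. Strain E. coli DH10B; cultures grown in TS broth at 37°C for 18 h.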

[7] = test system: Pseudomonas fluorescens; assay: Activity at Pseudomonas fluorescens PF-1 beta-lactamase BIC-1 expressed in Escherichia coli DH10B carrying pSau1
[8] = Inhibition of Pseudomonas fluorescens PF-1 beta-lactamase BIC-1 expressed in Escherichia coli DH10B carrying pSau1
Procedure, shortened: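 BIC-1 purified from E. coli DH10B(pSau1) lysate by S-Sepharose flowthrough, then Q-Sepharose with a 0–500 mM NaCl gradient. Enzyme preincubated with varied inhibitor (clavulanate, tazobactam or sulbactam) for 3 min at 30°C. Then 100 μM benzylpenicillin added. IC50 is the inhibitor concentration halving the hydrolysis rate.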

[9] = target: Carbapenem-hydrolyzing beta-lactamase KPC (Klebsiella pneumoniae, UniProt Q9F663); assay: Inhibition of carbapenem-resistant Klebsiella pneumoniae carbepenem-hydrolyzing beta-lactamase KPC-1
Sequence of Carbapenem-hydrolyzing beta-lactamase KPC (Q9F663 whole entry): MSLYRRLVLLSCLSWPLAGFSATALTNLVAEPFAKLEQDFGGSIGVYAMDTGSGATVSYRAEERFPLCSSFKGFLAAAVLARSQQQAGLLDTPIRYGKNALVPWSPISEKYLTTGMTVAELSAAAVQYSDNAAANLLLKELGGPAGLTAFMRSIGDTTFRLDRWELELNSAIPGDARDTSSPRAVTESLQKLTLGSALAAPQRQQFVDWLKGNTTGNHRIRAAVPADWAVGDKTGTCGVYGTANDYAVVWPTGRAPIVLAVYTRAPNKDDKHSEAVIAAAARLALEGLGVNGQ

[10] = substrate: CC(=O)OCC1=C(C(=O)O)N2C(=O)[C@@H](NC(=O)Cc3cccs3)[C@H]2SC1; assay: (§1) Ratio of Kcat to Km of Pseudomonas fluorescens PF-1 beta-lactamase BIC-1 expressed in Escherichia coli DH10B using nitrocefin hydrolysis
Procedure, shortened: (§2)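 Cells from overnight 37°C TS broth culture with amoxicillin and kanamycin were sonicated. Enzyme purified by S-Sepharose (malonate pH 6.1), then Q-Sepharose (bis-Tris pH 7.2, 0–500 mM NaCl gradient), and dialyzed into 50 mM sodium phosphate pH 7. kcat and Km measured on the purified enzyme. Values are means of three independent experiments; SD within 10%.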

[11] = substrate: CC1(C)S[C@@H]2[C@H](NC(=O)Cc3ccccc3)C(=O)N2[C@H]1C(=O)O; assay: as §1; procedure, shortened: as §2
[12] = substrate: CC1(C)S[C@@H]2[C@H](NC(=O)[C@H](C(=O)O)c3ccsc3)C(=O)N2[C@H]1C(=O)O; assay: as §1; procedure, shortened: as §2
[13] = substrate: CC1(C)S[C@@H]2[C@H](NC(=O)[C@H](N)c3ccccc3)C(=O)N2[C@H]1C(=O)O; assay: as §1; procedure, shortened: as §2
[14] = substrate: CCN1CCN(C(=O)N[C@@H](C(=O)N[C@@H]2C(=O)N3[C@@H]2SC(C)(C)[C@@H]3C(=O)O)c2ccccc2)C(=O)C1=O; assay: as §1; procedure, shortened: as §2
[15] = substrate: CO/N=C(\C(=O)N[C@@H]1C(=O)N2C(C(=O)O)=C(COC(C)=O)CS[C@H]12)c1csc(N)n1; assay: as §1; procedure, shortened: as §2
[16] = substrate: CO/N=C(\C(=O)N[C@@H]1C(=O)N2C(C(=O)O)=C(COC(N)=O)CS[C@H]12)c1ccco1; assay: as §1; procedure, shortened: as §2
[17] = substrate: CO[C@@]1(NC(=O)C(C(=O)O)c2ccc(O)cc2)C(=O)N2C(C(=O)O)=C(CSc3nnnn3C)CO[C@@H]21; assay: as §1; procedure, shortened: as §2
[18] = substrate: CO[C@@]1(NC(=O)Cc2cccs2)C(=O)N2C(C(=O)O)=C(COC(N)=O)CS[C@@H]21; assay: as §1; procedure, shortened: as §2
[19] = substrate: C[C@@H](O)[C@H]1C(=O)N2C(C(=O)O)=C(SCCNC=N)C[C@H]12; assay: as §1; procedure, shortened: as §2
[20] = substrate: C[C@@H](O)[C@H]1C(=O)N2C(C(=O)O)=C(S[C@@H]3CN[C@H](C(=O)N(C)C)C3)[C@H](C)[C@H]12; assay: as §1; procedure, shortened: as §2
[21] = substrate: C[C@@H](O)[C@H]1C(=O)N2C(C(=O)O)=C(S[C@@H]3CN[C@H](C(=O)Nc4cccc(C(=O)O)c4)C3)[C@H](C)[C@H]12; assay: as §1; procedure, shortened: as §2
[22] = substrate: C[C@H]1[C@H](NC(=O)/C(=N\OC(C)(C)C(=O)O)c2csc(N)n2)C(=O)N1S(=O)(=O)O; assay: as §1; procedure, shortened: as §2
[23] = substrate: Cc1onc(-c2ccccc2)c1C(=O)N[C@@H]1C(=O)N2[C@@H]1SC(C)(C)[C@@H]2C(=O)O; assay: as §1; procedure, shortened: as §2
[24] = substrate: O=C(Cc1cccs1)N[C@@H]1C(=O)N2C(C(=O)[O-])=C(C[n+]3ccccc3)CS[C@H]12; assay: as §1; procedure, shortened: as §2

Molecule: CC1(C)S[C@@H]2[C@H](NC(=O)[C@H](C(=O)O)c3ccsc3)C(=O)N2[C@H]1C(=O)O [TICARCILLIN]
- MIC [1]: > 256 µg/mL
- MIC [2]: > 256 µg/mL
- MIC [3]: 4 µg/mL (≈ 10.4 µM)
- MIC [4]: > 256 µg/mL
- MIC [5]: 128 µg/mL
- MIC [6]: 4 µg/mL
- Km [7]: 250 µM
- kcat [7]: 15 s⁻¹

Molecule: CC1(C)S[C@@H]2[C@H](NC(=O)[C@H](N)c3ccc(O)cc3)C(=O)N2[C@H]1C(=O)O [AMOXICILLIN]
- MIC [1]: > 256 µg/mL
- MIC [2]: > 256 µg/mL
- MIC [3]: 4 µg/mL (≈ 10.9 µM)
- MIC [4]: > 256 µg/mL
- MIC [5]: 16 µg/mL
- MIC [6]: 4 µg/mL

Molecule: C[C@@H](O)[C@H]1C(=O)N2C(C(=O)O)=C(SCCNC=N)C[C@H]12 [IMIPENEM ANHYDROUS]
- MIC [1]: > 16 µg/mL
- MIC [4]: > 16 µg/mL
- MIC [6]: 0.12 µg/mL
- Km [7]: 300 µM
- kcat [7]: 50 s⁻¹

Molecule: C[C@@H](O)[C@H]1C(=O)N2C(C(=O)O)=C(S[C@@H]3CN[C@H](C(=O)N(C)C)C3)[C@H](C)[C@H]12 [MEROPENEM]
- MIC [1]: > 16 µg/mL
- MIC [2]: 0.25 µg/mL
- MIC [3]: 0.12 µg/mL (≈ 0.313 µM)
- Km [7]: 12 µM
- kcat [7]: 1 s⁻¹

Molecule: CO[C@@]1(NC(=O)C(C(=O)O)c2ccc(O)cc2)C(=O)N2C(C(=O)O)=C(CSc3nnnn3C)CO[C@@H]21 (some centres undefined) [MOXALACTAM]
- MIC [1]: > 256 µg/mL
- MIC [2]: 0.12 µg/mL
- MIC [3]: 0.12 µg/mL (≈ 0.231 µM)
- Km [7]: 1700 µM
- kcat [7]: 3 s⁻¹

Molecule: CO/N=C(\C(=O)N[C@@H]1C(=O)N2C(C(=O)O)=C(COC(C)=O)CS[C@H]12)c1csc(N)n1 [CEFOTAXIME]
- MIC [1]: > 32 µg/mL
- MIC [2]: 0.5 µg/mL
- MIC [3]: 0.12 µg/mL (≈ 0.263 µM)
- Km [7]: 2200 µM
- kcat [7]: 20 s⁻¹

Molecule: CC(C)(O/N=C(\C(=O)N[C@@H]1C(=O)N2C(C(=O)[O-])=C(C[n+]3ccccc3)CS[C@H]12)c1csc(N)n1)C(=O)O [CEFTAZIDIME]
- MIC [1]: 2 µg/mL (≈ 3.66 µM)
- MIC [2]: 0.5 µg/mL
- MIC [3]: 0.5 µg/mL (≈ 0.915 µM)

Molecule: O=C(Cc1cccs1)N[C@@H]1C(=O)N2C(C(=O)[O-])=C(C[n+]3ccccc3)CS[C@H]12
- Km [7]: 770 µM
- kcat [7]: 170 s⁻¹

Molecule: CCN1CCN(C(=O)N[C@@H](C(=O)N[C@@H]2C(=O)N3[C@@H]2SC(C)(C)[C@@H]3C(=O)O)c2ccccc2)C(=O)C1=O [PIPERACILLIN]
- MIC [1]: 4 µg/mL (≈ 7.73 µM)
- MIC [2]: 256 µg/mL
- MIC [3]: 1 µg/mL (≈ 1.93 µM)
- Km [7]: 175 µM
- kcat [7]: 40 s⁻¹

Molecule: C[C@]1(Cn2ccnn2)[C@H](C(=O)O)N2C(=O)C[C@H]2S1(=O)=O [TAZOBACTAM]
- IC50 [8]: 6.5 µM

Molecule: CO/N=C(\C(=O)N[C@@H]1C(=O)N2C(C(=O)O)=C(COC(N)=O)CS[C@H]12)c1ccco1 [CEFUROXIME]
- MIC [1]: > 256 µg/mL
- MIC [2]: 16 µg/mL
- MIC [3]: 0.5 µg/mL (≈ 1.18 µM)
- Km [7]: > 1000 µM
- kcat [7]: 9 s⁻¹

Molecule: C[C@H]1[C@H](NC(=O)/C(=N\OC(C)(C)C(=O)O)c2csc(N)n2)C(=O)N1S(=O)(=O)O [AZTREONAM]
- MIC [1]: > 256 µg/mL
- MIC [2]: 16 µg/mL
- Km [7]: > 1000 µM
- kcat [7]: 35 s⁻¹

Molecule: CO[C@@]1(NC(=O)Cc2cccs2)C(=O)N2C(C(=O)O)=C(COC(N)=O)CS[C@@H]21 [CEFOXITIN]
- MIC [1]: > 256 µg/mL
- MIC [2]: 4 µg/mL
- MIC [3]: 1 µg/mL (≈ 2.34 µM)
- Km [7]: 825 µM
- kcat [7]: 1 s⁻¹

Molecule: CO/N=C(\C(=O)N[C@@H]1C(=O)N2C(C(=O)[O-])=C(C[N+]3(C)CCCC3)CS[C@H]12)c1csc(N)n1
- MIC [1]: > 16 µg/mL
- MIC [2]: 0.12 µg/mL

Molecule: CC(=O)OCC1=C(C(=O)O)N2C(=O)[C@@H](NC(=O)Cc3cccs3)[C@H]2SC1 [CEPHALOTHIN]
- MIC [1]: > 256 µg/mL
- MIC [2]: 128 µg/mL
- MIC [3]: 2 µg/mL (≈ 5.04 µM)
- Km [7]: 550 µM
- kcat [7]: 250 s⁻¹

Molecule: C[C@@H](O)[C@H]1C(=O)N2C(C(=O)O)=C(S[C@@H]3CN[C@H](C(=O)Nc4cccc(C(=O)O)c4)C3)[C@H](C)[C@H]12
- MIC [1]: > 16 µg/mL
- MIC [2]: 0.25 µg/mL
- MIC [3]: 0.12 µg/mL (≈ 0.252 µM)
- Km [7]: 10 µM
- kcat [7]: 2 s⁻¹

Molecule: O=C(O)[C@H]1/C(=C/CO)O[C@@H]2CC(=O)N21 [CLAVULANIC ACID]
- IC50 [8]: 30 µM
- IC50 [9]: 10.5 µM

Molecule: CC1(C)S[C@@H]2[C@H](NC(=O)[C@H](N)c3ccccc3)C(=O)N2[C@H]1C(=O)O
- Km [7]: 1150 µM
- kcat [7]: 185 s⁻¹

Molecule: Cc1onc(-c2ccccc2)c1C(=O)N[C@@H]1C(=O)N2[C@@H]1SC(C)(C)[C@@H]2C(=O)O
- Km [7]: 110 µM
- kcat [7]: 15 s⁻¹

Molecule: CC1(C)S[C@@H]2[C@H](NC(=O)Cc3ccccc3)C(=O)N2[C@H]1C(=O)O
- Km [7]: 48 µM
- kcat [7]: 31 s⁻¹

B1: Beta-lactamase (Pseudomonas fluorescens), D2WFL1 (protein)
chain: MARPSKLALSFSLLLPFLPFTSFAETWPQGDIARQKIVKLEKDFGGRIGVSAIDTGANRTFDFRADERFPLCSSFKGFLAGAVLSHSQQQEGLLEKRIDYKNRVMEPHSPISAQHSSTGMTVAQLAAAALQYSDNGATNLLLENVLGGPAGMTTFMRTLGDTTFRLDRWELELNSAIPGDDRDTSTPHAIARSLQKIALGEALQTAPRQQLVDWLIGNTTGGARIRAGVPVEWVVGDKTGTCGVYGTANDYAVIWPKTSAPIVLAIYTAKPNKEDKHSDAVIAEVTRAVLESFE
- kcat/Km [10]: 500000 M⁻¹ s⁻¹
- kcat/Km [11]: 660000 M⁻¹ s⁻¹
- kcat/Km [12]: 60000 M⁻¹ s⁻¹
- kcat/Km [13]: 160000 M⁻¹ s⁻¹
- kcat/Km [14]: 210000 M⁻¹ s⁻¹
- kcat/Km [15]: 9000 M⁻¹ s⁻¹
- kcat/Km [16]: < 9000 M⁻¹ s⁻¹
- kcat/Km [17]: 1000 M⁻¹ s⁻¹
- kcat/Km [18]: 1000 M⁻¹ s⁻¹
- kcat/Km [19]: 170000 M⁻¹ s⁻¹
- kcat/Km [20]: 80000 M⁻¹ s⁻¹
- kcat/Km [21]: 200000 M⁻¹ s⁻¹
- kcat/Km [22]: < 35000 M⁻¹ s⁻¹
- kcat/Km [23]: 100000 M⁻¹ s⁻¹
- kcat/Km [24]: 220000 M⁻¹ s⁻¹
